# Calls of active or inactive are those of the source. The rule behind the calls is not given here.
# Assays:
# [1] = biological target: T1, G-protein coupled receptor 55 (Homo sapiens, UniProt Q9Y2T6); assay: Agonist activity at human GPR55 transfected in CHO cells at 10 uM after 90 mins by beta-arrestin translocation assay; type: cell-based
# How it was run: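 CHO cells stably expressing human GPR55 (β-galactosidase fragment complementation) were seeded at 20,000 cells/well in Opti-MEM with 2% FCS for 24 h at 37°C. Compound was diluted in PBS with 10% DMSO and 0.1% BSA, screened at 10 µM and incubated 90 min at 37°C. Galacton-Star/Emerald-II/lysis buffer (1:5:19) was added for 60 min at RT, then luminescence was read. Response is relative to 1 µM LPI (100%).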
# [2] = biological target: T1, G-protein coupled receptor 55; assay: Antagonist activity at human GPR55 transfected in CHO cells assessed as inhibition of LPI-induced beta-arrestin recruitment at 10 uM incubated 60 mins prior to LPI addition by beta-arrestin translocation assay; type: cell-based; set-up: scale not given: the % may be the effect or the level left
# How it was run: (§1)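 CHO cells stably expressing human GPR55 were seeded at 20,000 cells/well for 24 h at 37°C. Compound in PBS/10% DMSO/0.1% BSA was added 60 min before 1 µM LPI. Galacton-Star/Emerald-II/lysis buffer (pH 8) was applied for 60 min at RT, with luminescence read-out. Screening was at 10 µM (% inhibition). IC50 was measured where inhibition exceeded 60%. Three independent experiments in duplicate.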
# [3] = biological target: T1, G-protein coupled receptor 55; assay: Antagonist activity at human GPR55 transfected in CHO cells assessed as inhibition of LPI-induced beta-arrestin recruitment incubated 60 mins prior to LPI addition by beta-arrestin translocation assay; type: cell-based; how it was run: as §1
# [4] = biological target: T2, N-arachidonyl glycine receptor (Homo sapiens) (UniProt Q14330); assay: Antagonist activity at human GPR18 transfected in CHO cells assessed as delta9-THC-induced beta-arrestin recruitment at 10 uM incubated 60 mins prior to delta9-THC addition by beta-arrestin translocation assay; type: cell-based; set-up: scale not given: the % may be the effect or the level left
# T2 sequence (whole entry): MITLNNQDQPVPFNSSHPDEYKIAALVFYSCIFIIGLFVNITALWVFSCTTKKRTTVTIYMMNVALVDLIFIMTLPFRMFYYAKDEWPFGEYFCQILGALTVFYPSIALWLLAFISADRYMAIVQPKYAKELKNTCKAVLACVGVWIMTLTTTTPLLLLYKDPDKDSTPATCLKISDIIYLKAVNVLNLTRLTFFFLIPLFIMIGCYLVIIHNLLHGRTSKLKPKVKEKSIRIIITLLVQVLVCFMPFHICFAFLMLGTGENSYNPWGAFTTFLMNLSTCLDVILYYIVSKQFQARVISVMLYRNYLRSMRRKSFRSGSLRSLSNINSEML
# How it was run: (§2)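 CHO cells stably expressing human GPR18 were seeded at 20,000 cells/well for 24 h at 37°C. Compound in PBS/10% DMSO/0.1% BSA was added 60 min before the GPR18 agonist 3 at 10 µM. The supplier's detection reagent was used, and luminescence was read after 60 min at RT. Screening was at 10 µM (% inhibition); IC50 from concentration-inhibition curves. Three independent experiments in duplicate.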
# [5] = biological target: T3, N-arachidonyl glycine receptor (Homo sapiens, UniProt Q14330); assay: Antagonist activity at human GPR18 transfected in CHO cells assessed as delta9-THC-induced beta-arrestin recruitment incubated 60 mins prior to delta9-THC addition by beta-arrestin translocation assay; type: cell-based; how it was run: as §2
# T3 sequence (Q14330 whole entry): T2 sequence (whole entry)
# Cannabinoid receptor 2 = Cannabinoid receptor 2 (Homo sapiens, UniProt P34972); assay: Displacement of [3H]-CP55,940 from human CB2 receptor transfected in CHOK1 cells; type: cell-based, CHO-K1
# How it was run: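 CHO cells stably expressing human CB2 supplied the membranes, 1 µg protein per vial. Compounds were screened at 10 µM, and full competition curves were run where inhibition was about 50% or more. Three independent experiments in duplicate.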
# Cannabinoid receptor 1 [6] = biological target: T4, Cannabinoid receptor 1 (Homo sapiens, UniProt P21554); assay: Displacement of [3H]-CP55,940 from human CB1 receptor transfected in CHOK1 cells at 10 uM; type: cell-based; conditions: CHO-K1
# How it was run: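 Human CB1 from membrane preparations of stably transfected CHO cells, 25 µg protein per vial. Competition with [3H]CP55,940 at 0.1 nM final, with test compound at 10 µM, read as % inhibition of radioligand binding. Final DMSO 2.5%. Three independent experiments in duplicate.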
# Cannabinoid receptor 1 [7] = biological target: T4, Cannabinoid receptor 1; assay: Displacement of [3H]-CP55,940 from human CB1 receptor transfected in CHOK1 cells; type: cell-based, CHO-K1
# Chain of Cannabinoid receptor 2 (P34972 whole entry): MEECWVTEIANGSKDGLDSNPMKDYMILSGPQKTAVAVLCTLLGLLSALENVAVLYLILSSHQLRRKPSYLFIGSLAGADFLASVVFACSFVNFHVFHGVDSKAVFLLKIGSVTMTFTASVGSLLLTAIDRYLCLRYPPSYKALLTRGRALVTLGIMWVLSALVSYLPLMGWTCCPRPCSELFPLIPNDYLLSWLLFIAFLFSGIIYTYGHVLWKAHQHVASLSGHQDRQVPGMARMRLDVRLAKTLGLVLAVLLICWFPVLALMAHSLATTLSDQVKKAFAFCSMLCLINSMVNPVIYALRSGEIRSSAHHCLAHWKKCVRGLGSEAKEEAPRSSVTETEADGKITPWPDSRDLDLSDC
# T1 sequence (Q9Y2T6 whole entry, the tested form may be a part): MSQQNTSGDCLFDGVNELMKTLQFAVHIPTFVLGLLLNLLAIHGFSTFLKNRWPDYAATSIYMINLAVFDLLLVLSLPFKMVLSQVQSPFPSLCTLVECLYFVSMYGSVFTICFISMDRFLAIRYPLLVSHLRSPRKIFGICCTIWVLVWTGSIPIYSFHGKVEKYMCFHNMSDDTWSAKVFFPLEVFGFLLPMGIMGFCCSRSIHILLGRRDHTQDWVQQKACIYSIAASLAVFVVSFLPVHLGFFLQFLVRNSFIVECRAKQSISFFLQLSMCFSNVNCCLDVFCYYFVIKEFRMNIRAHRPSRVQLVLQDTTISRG
# T4 sequence (P21554 whole entry): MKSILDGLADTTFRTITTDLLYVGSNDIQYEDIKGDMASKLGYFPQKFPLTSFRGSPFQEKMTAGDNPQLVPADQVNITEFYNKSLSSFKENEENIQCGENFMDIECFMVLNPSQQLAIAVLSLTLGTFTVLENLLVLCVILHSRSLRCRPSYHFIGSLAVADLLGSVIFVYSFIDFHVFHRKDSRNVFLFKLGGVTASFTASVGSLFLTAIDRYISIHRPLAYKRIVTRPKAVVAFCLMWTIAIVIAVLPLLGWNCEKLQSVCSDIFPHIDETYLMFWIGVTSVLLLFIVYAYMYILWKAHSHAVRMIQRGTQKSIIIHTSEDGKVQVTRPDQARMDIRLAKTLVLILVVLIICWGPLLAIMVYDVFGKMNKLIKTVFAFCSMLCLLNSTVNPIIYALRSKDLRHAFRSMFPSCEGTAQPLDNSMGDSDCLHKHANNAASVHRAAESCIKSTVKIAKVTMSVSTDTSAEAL
Compound,Activity [1],Activity [2] [%],IC50 [3] [µM],Activity [4] [%],IC50 [5] [µM],Ki (Cannabinoid receptor 2) [µM],Activity (Cannabinoid receptor 1 [6]) [%],Ki (Cannabinoid receptor 1 [7]) [µM]
Cc1cc2cc(Cl)cc(Br)c2oc1=O,inactive,45,> 10,–,–,–,–,–
CCCCCc1cc(O)c2cc(Cc3ccccc3C)c(=O)oc2c1,inactive,19,> 10,10,> 10,–,–,–
COc1ccc2cc(Cc3ccccc3)c(=O)oc2c1,inactive,53,10,–,–,–,–,–
COc1ccc(Br)c2oc(=O)c(Cc3ccccc3)cc12,inactive,2,> 10,–,–,–,–,–
Cc1cc(O)c2cc(Cc3ccccc3C)c(=O)oc2c1,inactive,45,> 10,–,–,–,–,–
COc1cc(C)cc2oc(=O)c(Cc3ccccc3)cc12,inactive,–,6.74,24,> 10,≥ 10,45,≥ 10
Cc1cc2cc(I)ccc2oc1=O,inactive,40,> 10,–,–,–,–,–
CCCCCc1cc(OC)c2cc(Cc3cccc(C)c3)c(=O)oc2c1,inactive,27,> 10,–,–,–,–,–
CCCCCc1cc(OC)c2cc(Cc3cccc(Cl)c3)c(=O)oc2c1,inactive,36,> 10,–,–,–,–,–
COc1cccc2oc(=O)c(Cc3ccccc3)cc12,inactive,43,> 10,–,–,–,–,–
COc1cccc(Cc2cc3c(OC)cc(CBr)cc3oc2=O)c1,inactive,18,> 10,–,–,–,–,–
COc1ccc2oc(=O)c(C)cc2c1,inactive,13,> 10,–,–,–,–,–
CCCCCc1cc(O)c2cc(Cc3ccccc3Cl)c(=O)oc2c1,inactive,0,> 10,0,> 10,–,–,–
COc1ccc2cc(C)c(=O)oc2c1,inactive,25,> 10,–,–,–,–,–
COc1ccccc1Cc1cc2c(C)c(OC)c(C)c(C)c2oc1=O,inactive,–,0.981,27,> 10,0.338,–,3.66
O=c1oc2ccc(I)cc2cc1Cc1ccccc1,inactive,46,> 10,–,–,–,–,–
COc1cccc2cc(Cc3ccccc3)c(=O)oc12,inactive,5,> 10,–,–,–,–,–
CCCCCc1cc(OC)c2cc(Cc3ccccc3)c(=O)oc2c1,inactive,36,> 10,–,–,–,–,–
COc1cc(Br)cc2cc(C)c(=O)oc12,inactive,16,> 10,–,–,–,–,–
Cc1c(O)c(C)c2cc(Cc3ccc(F)cc3)c(=O)oc2c1C,inactive,–,10.3,47,≥ 10,0.444,34,> 10
Cc1c(O)c(C)c2cc(Cc3ccccc3)c(=O)oc2c1C,inactive,–,9.32,16,> 10,3.42,21,> 10
CCCCCc1cc(OC)c2cc(Cc3ccc(F)cc3)c(=O)oc2c1,inactive,57,10,–,–,–,–,–
COc1cccc2cc(C)c(=O)oc12,inactive,7,> 10,–,–,–,–,–
O=c1oc2ccc3ccccc3c2cc1Cc1ccccc1,inactive,–,2.81,–,–,–,–,–

Compound,Activity [1],Activity [2] [%],IC50 [3] [µM],Activity [4] [%],IC50 [5] [µM],Ki (Cannabinoid receptor 2) [µM],Activity (Cannabinoid receptor 1 [6]) [%],Ki (Cannabinoid receptor 1 [7]) [µM]
COc1cccc(Cc2cc3c(OC)cccc3oc2=O)c1,inactive,54,10,–,–,–,–,–
Cc1ccccc1Cc1cc2c(C)c(O)c(C)c(C)c2oc1=O,inactive,–,5.16,38,> 10,1.56,45,≥ 10
CCCCCc1cc(O)c2cc(Cc3ccccc3)c(=O)oc2c1,inactive,0,> 10,–,–,–,–,–
CCCCCc1cc(OC)c2cc(Cc3ccccc3Cl)c(=O)oc2c1,inactive,–,9,25,> 10,–,–,–
Cc1cc2c(ccc3ccccc32)oc1=O,inactive,28,> 10,–,–,–,–,–
COc1ccccc1Cc1cc2c(C)ccc(C)c2oc1=O,inactive,–,7.14,0,> 10,6.83,16,> 10
O=c1oc2cccc(O)c2cc1Cc1ccccc1,inactive,6,> 10,–,–,–,–,–
CCCCCCC(C)(C)c1cc(OC)c2cc(Cc3ccccc3)c(=O)oc2c1,inactive,51,10,31,> 10,–,–,–
CCCCC1(c2cc(OC)c3cc(Cc4ccccc4OC)c(=O)oc3c2)CCCC1,inactive,30,> 10,25,> 10,–,–,–
COc1c(C)c(C)c2oc(=O)c(Cc3ccccc3C)cc2c1C,inactive,–,7.69,33,> 10,0.66,–,7.86
CCCCCc1cc(O)c2cc(Cc3ccccc3O)c(=O)oc2c1,inactive,37,> 10,–,–,–,–,–
CCCCCCC(C)(C)c1ccc([C@@H]2C[C@H](O)CC[C@H]2CCCO)c(O)c1 [CP-55940],–,–,–,–,5.99,–,–,–
O=c1oc2ccccc2cc1Cc1ccccc1,inactive,28,> 10,–,–,–,–,–
COc1cccc(Cc2cc3c(OC)cc(Br)cc3oc2=O)c1,inactive,–,3.99,31,> 10,–,38,–
CCCCCCC(C)(C)c1cc(OC)c2cc(Cc3ccccc3OC)c(=O)oc2c1,inactive,25,> 10,26,> 10,–,–,–
COc1cccc(Cc2cc3c(OC)cc(CO)cc3oc2=O)c1,inactive,13,> 10,–,–,–,–,–
COc1c(C)c(C)c2oc(=O)c(Cc3ccc(F)cc3)cc2c1C,inactive,–,13.5,32,> 10,1.48,49,10
CCCCCc1cc(OC)c2cc(Cc3cc(C)c(OC)c(C)c3)c(=O)oc2c1,inactive,44,> 10,–,–,–,–,–
CCCCCc1cc(O)c2cc(Cc3cccc(Cl)c3)c(=O)oc2c1,inactive,30,> 10,–,–,–,–,–
Cc1ccc(Cc2cc3c(O)cc(C)cc3oc2=O)cc1,inactive,42,> 10,–,–,–,–,–
CCCCCc1cc(O)c2cc(Cc3cccc(C)c3)c(=O)oc2c1,inactive,19,> 10,–,–,–,–,–
COc1c(C)c(C)c2oc(=O)c(Cc3ccccc3)cc2c1C,inactive,–,12.8,46,≥ 10,1.77,42,≥ 10
COc1ccc2oc(=O)c(Cc3ccccc3)cc2c1,inactive,54,10,–,–,–,–,–

# — ChEMBL document CHEMBL2384924, “Antagonists for the orphan G-protein-coupled receptor GPR55 based on a coumarin scaffold” (J Med Chem, 2013)
